The results in this text go back to ChEMBL document CHEMBL1123113, “"Reverse" and "symmetrical" analogues of actinomycin D: metabolic activation and in vitro and in vivo tumor growth inhibitory activities” (J Med Chem, 1985).

One may read the MTD as the largest dose that counted as tolerated. Low values mean a narrow tolerated range, high ones a wide tolerated range. What is called ILS is how much longer treated animals lived than controls.

Data set [1] is filed under the species Rattus norvegicus. As to the kind of experiment: (§1) Compound tested for NADPH oxidation in rat hepatic mycrosomal incubation. It is filed as functional. In outline:
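Phenobarbital-induced male Sprague-Dawley rat liver microsomes were placed in both cuvettes, without epinephrine. NADPH 0.4 mM was added to the sample side only, and absorbance was read at 340 nm. Percent stimulation = (drug rate − basal)/basal × 100. Values are the average ± standard errors of triplicates.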

The species entered for data set [2] is Rattus norvegicus. The experiment in a line: (§2) Compound tested for adrenochrome formation in rat hepatic mycrosomal incubation. It is filed as functional. Summed up:
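Adrenochrome assay for superoxide: epinephrine in 0.01 N HCl plus 300 µg of phenobarbital-induced rat liver microsomes at 37 °C. NADPH 0.4 mM was added to the sample side 1 min later, and the rate was read at 480 nm (ε 4.02 mM−1 cm−1). Drugs were at ≤100 µM, made in 150 mM KCl–50 mM Tris, pH 7.4. Percent stimulation is over basal rate, in triplicate.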

The nature of data set [3]: Minimum tolerated dose is the lethal dose for 10% normal mice for deaths during 21 days. It is filed as ADME, organism-based. Particulars: mouse, in vivo. In outline: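 Tumor-free male BDF1 mice (18–22 g) received a broad dose range ip in 5% dimethyl sulfoxide-saline on days 1, 5 and 9. Deaths were recorded over 21 days. The LD10 (dose killing 10% of animals) was calculated from a plot of log-dose vs. percent mortality.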

Data set [4] concerns P388. As to the kind of experiment: Inhibition of DNA synthesis was measured as the concentration required to cause 50% reduction (in 1h) in methyl [3H]thymidine incorporation into acid precipitable material using P388 cells. It is filed as functional, cell-based. Particulars: Mus musculus. In outline: (§3)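 P388 cells were exposed for 1 h. IC50 (µM) was taken as 50% reduction of methyl-[3H]thymidine (DNA) or 2-[14C]uridine (RNA) incorporation into acid-precipitable material. The ratio is IC50 DNA divided by IC50 RNA.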
(In general: Incorporation of labelled thymidine or its analogues reports DNA synthesis.)

Data set [5] has as its system P388. The experiment in a line: Inhibition of RNA synthesis was measured as the concentration required to cause 50% reduction (in 1h) in 2-[14C]uridine incorporation into acid precipitable material using P388 cells. It is filed as functional, cell-based. The note with it: Mus musculus, P388, 1 h.
The nature of data set [6]: Therapeutic index (MTD/MED) value of the compound. The note with it: read-out: TI.
The nature of data set [7]: IC50 DNA/IC50 RNA ratio of the compound. It is filed as functional. Summed up: as §3
The species named for data set [8] is Rattus norvegicus. Described as §1. It is filed as functional. In outline: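 Phenobarbital-induced rat liver microsomes (300 µg), 37 °C, no epinephrine; NADPH 0.4 mM added to sample cuvette only. A340 followed; % oxidation = (1 − A340/A'340)×100 vs cuvette not activated by microsomes; % stimulation = (drug rate − basal rate)/basal rate ×100. Drugs in 150 mM KCl-50 mM Tris pH 7.4; triplicate analyses, mean ± standard error.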
This is another data set of the same source.

The species named for data set [9] is Rattus norvegicus. The description is as §2. The format is functional. In outline:
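Superoxide read as adrenochrome from epinephrine (in 0.01 N HCl) with phenobarbital-induced rat liver microsomes (300 µg) at 37 °C; NADPH 0.4 mM added to sample cuvette after 1 min. Rate at 480 nm (ε 4.02 mM-1 cm-1); drug ≤100 µM in 150 mM KCl-50 mM Tris pH 7.4; % stimulation over basal rate; triplicate, mean ± standard error.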
The source holds these as a separate data set.

The subject of data set [10] is CCRF-CEM. The experiment in a line: Inhibitory dose required for the inhibition of human lymphoblastic leukemia cells(CCRF-CEM). The format is functional. The note with it: read-out: ID50 (the source's name).
The test system of data set [11] is Mus musculus. The experiment in a line: Antitumor activity against P388 leukemia cells in terms of percentage increase in life span in mice at an optimal dose of 1200 ug/kg administered ip. The format is functional.
Data set [12] has as its system Mus musculus. The experiment in a line: Antitumor activity against B16 melanoma in terms of percentage increase in life span in mice at an optimal dose of 1200 ug/kg administered ip. The format is functional.
For data set [13], the species on record is Mus musculus. As to the kind of experiment: Dose providing an increase in the life span of 45% over control in P388 tumor bearing mice. The format is functional. The note with it: read-out: MED. Summed up: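 MED is the ip dose in mg/kg, given on days 1, 5 and 9 starting 1 day after implantation, that gives a 45% increase in life span over control in P388-bearing mice. It was derived from plotted log-dose response data.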

Data set [14] concerns Mus musculus. The experiment in a line: Antitumor activity against P388 leukemia cells in terms of median survival time of mice at an optimal dose of 1200 ug/kg administered ip. The format is functional.
Data set [15] concerns Mus musculus. As to the kind of experiment: Antitumor activity against B16 melanoma in terms of median survival time of mice at an optimal dose of 1200 ug/kg administered ip. The format is functional.
In data set [16] the test system is Mus musculus. The experiment in a line: In vivo antitumor activity was determined against P388 leukemia mice as number of mice survived after administration of 1200 ug/Kg dose of compound; Value represented as no of survivors/ treated = 0/8. It is filed as functional.
Data set [17] has as its system Mus musculus. As to the kind of experiment: In vivo antitumor activity was determined against B16 melanoma mice as number of mice survived after administration of 1200 ug/Kg dose of compound; Value represented as no of survivors/ treated = 1/9. It is filed as functional.

Take `CCN(CC)C(=O)c1cc(=O)c(C)c2oc3c(C)c4oc(-c5ccccc5)nc4c(C(=O)N(CC)CC)c3nc1-2`: the NADPH oxidation in [1] is 8.9 nM min-1 (mg of protein)-1. Besides, the adrenochrome formation in [2] was 2.13 nM min-1 (mg of protein)-1.
In the case of `Cc1c2oc3c(C)c4oc(-c5ccccc5)nc4c(C(=O)N[C@@H]4C(=O)N[C@H](C(C)C)C(=O)N5CCC[C@H]5C(=O)N(C)CC(=O)N(C)[C@@H](C(C)C)C(=O)O[C@@H]4C)c3nc-2c(C(=O)N[C@@H]2C(=O)N[C@H](C(C)C)C(=O)N3CCC[C@H]3C(=O)N(C)CC(=O)N(C)[C@@H](C(C)C)C(=O)O[C@@H]2C)c(N)c1=O`, in data set [3], the maximum tolerated dose (MTD) at 504 h was found to be 1.8 mg/kg. The IC50 in [4] was 0.8 µM; in [5] it was 0.07 µM. Further, the selectivity ratio in [6] worked out at 60.
Take `Cc1c2oc3c(C)ccc(C(=O)N[C@@H]4C(=O)N[C@H](C(C)C)C(=O)N5CCC[C@@H]5C(=O)NCC(=O)N[C@@H](C(C)C)C(=O)O[C@@H]4C)c3nc-2c(C(=O)N[C@H]2C(=O)N[C@@H](C(C)C)C(=O)N3CCC[C@H]3C(=O)NCC(=O)N[C@H](C(C)C)C(=O)O[C@H]2C)c(N)c1=O`: the Ratio in data set [7] is 22.4.
The same measure, in the same setting: the result for `Cc1c2oc3c(C)c4oc(-c5ccccc5)nc4c(C(=O)N[C@H]4C(=O)N[C@@H](C(C)C)C(=O)N5CCC[C@H]5C(=O)NCC(=O)N(C)[C@H](C(C)C)C(=O)O[C@H]4C)c3nc-2c(C(=O)N[C@@H]2C(=O)N[C@H](C(C)C)C(=O)N3CCC[C@@H]3C(=O)NCC(=O)N[C@@H](C(C)C)C(=O)O[C@@H]2C)cc1=O` reads 1.78.
In data set [3], `Cc1c2oc3c(C)c4oc(-c5ccccc5)nc4c(C(=O)N[C@@H]4C(=O)N[C@H](C(C)C)C(=O)N5CCC[C@H]5C(=O)N(C)CC(=O)N(C)[C@@H](C(C)C)C(=O)O[C@@H]4C)c3nc-2c(C(=O)N[C@@H]2C(=O)N[C@H](C(C)C)C(=O)N3CCC[C@H]3C(=O)N(C)CC(=O)N(C)[C@@H](C(C)C)C(=O)O[C@@H]2C)cc1=O` registered an MTD at 504 h of 2 mg/kg. Moreover, the IC50 turned out to be 5.7 µM in data set [4] and 3.2 µM in data set [5]. In data set [6], the selectivity ratio amounted to 10.
As for `Cc1c2oc3c(C)c(O)c(N)c(C(=O)N[C@@H]4C(=O)N[C@H](C(C)C)C(=O)N5CCC[C@H]5C(=O)N(C)CC(=O)N(C)[C@@H](C(C)C)C(=O)O[C@@H]4C)c3nc-2c(C(=O)N[C@@H]2C(=O)N[C@H](C(C)C)C(=O)N3CCC[C@H]3C(=O)N(C)CC(=O)N(C)[C@@H](C(C)C)C(=O)O[C@@H]2C)cc1=O` [listing 1 of 2 here], the MTD at 504 h in data set [3] stood at 3.5 mg/kg. Further, the IC50 in data set [4] and in data set [5] was 5.1 µM each time. The selectivity ratio in data set [6] was 13.
For the compound `Cc1c2oc3c(C)c4oc(-c5ccccc5)nc4c(C(=O)N[C@H]4C(=O)N[C@@H](C(C)C)C(=O)N5CCC[C@H]5C(=O)N(C)CC(=O)N(C)[C@H](C(C)C)C(=O)O[C@H]4C)c3nc-2c(C(=O)N[C@@H]2C(=O)N[C@H](C(C)C)C(=O)N3CCC[C@@H]3C(=O)N(C)CC(=O)N(C)[C@@H](C(C)C)C(=O)O[C@@H]2C)c(N)c1=O`, in [7], the Ratio stood at 11.4.
In the case of `Cc1c2oc3c(C)c(O)c(N)c(C(=O)N[C@H]4C(=O)N[C@@H](C(C)C)C(=O)N5CCC[C@H]5C(=O)N(C)CC(=O)N(C)[C@H](C(C)C)C(=O)O[C@H]4C)c3nc-2c(C(=O)N[C@@H]2C(=O)N[C@H](C(C)C)C(=O)N3CCC[C@@H]3C(=O)N(C)CC(=O)N(C)[C@@H](C(C)C)C(=O)O[C@@H]2C)c(N)c1=O`, the Ratio in [7] is 0.97.
Turning to `CCN(CC)C(=O)c1c2nc3c(C(=O)N(CC)CC)c4nc(C)oc4c(C)c3oc-2c(C)c(=O)c1N`, the NADPH oxidation in data set [1] was 8.9 nM min-1 (mg of protein)-1. Besides, in data set [2], the adrenochrome formation is on record as 2.13 nM min-1 (mg of protein)-1.
For `CCN(CC)C(=O)c1c2nc3c(C(=O)N(CC)CC)c(N)c(O)c(C)c3oc-2c(C)c(=O)c1N`, the NADPH oxidation in [8] is 8.9 nM min-1 (mg of protein)-1. Also, in data set [9], the adrenochrome formation is recorded as 2.13 nM min-1 (mg of protein)-1.
As for `Cc1c2oc3c(C)c(O)c(N)c(C(=O)N[C@H]4C(=O)N[C@@H](C(C)C)C(=O)N5CCC[C@H]5C(=O)N(C)CC(=O)N(C)[C@H](C(C)C)C(=O)O[C@H]4C)c3nc-2c(C(=O)N[C@@H]2C(=O)N[C@H](C(C)C)C(=O)N3CCC[C@@H]3C(=O)N(C)CC(=O)N(C)[C@@H](C(C)C)C(=O)O[C@@H]2C)cc1=O`, in data set [7], the Ratio stood at 1.
Regarding `Cc1c2oc3c(C)c(O)c(N)c(C(=O)N[C@@H]4C(=O)N[C@H](C(C)C)C(=O)N5CCC[C@H]5C(=O)N(C)CC(=O)N(C)[C@@H](C(C)C)C(=O)O[C@@H]4C)c3nc-2c(C(=O)N[C@@H]2C(=O)N[C@H](C(C)C)C(=O)N3CCC[C@H]3C(=O)N(C)CC(=O)N(C)[C@@H](C(C)C)C(=O)O[C@@H]2C)c(N)c1=O`, the MTD at 504 h in data set [3] amounted to 2.4 mg/kg. The IC50 worked out at 1.11 µM in data set [4] and 1.15 µM in data set [5]. Also, in data set [6], the selectivity ratio came out at 96.
For `Cc1c2oc3c(C)c(O)c(N)c(C(=O)N[C@@H]4C(=O)N[C@H](C(C)C)C(=O)N5CCC[C@H]5C(=O)N(C)CC(=O)N(C)[C@@H](C(C)C)C(=O)O[C@@H]4C)c3nc-2c(C(=O)N[C@@H]2C(=O)N[C@H](C(C)C)C(=O)N3CCC[C@H]3C(=O)N(C)CC(=O)N(C)[C@@H](C(C)C)C(=O)O[C@@H]2C)cc1=O` [listing 2 of 2 here], the IC50 in data set [10] was found to be 1 µM. In addition, the ILS at 1.2 mg/kg turned out to be 136% in data set [11] and 52% in data set [12]. The minimal effective dose in data set [13] came to 0.275 mg/kg. For the same compound, the MST in data set [14] stood at 26 days; in data set [15], 44 days. For the same compound, the figures for the Survivors in data set [16] and in data set [17] were 0 and 1, respectively. In addition, the NADPH oxidation in data set [1] is 29.9 nM min-1 (mg of protein)-1. For the same compound, the adrenochrome formation in data set [2] was 7.29 nM min-1 (mg of protein)-1.
For the compound `Cc1nc2c(C(=O)N[C@H]3C(=O)N[C@@H](C(C)C)C(=O)N4CCC[C@H]4C(=O)N(C)CC(=O)N(C)[C@H](C(C)C)C(=O)O[C@H]3C)c3nc4c(C(=O)N[C@@H]5C(=O)N[C@H](C(C)C)C(=O)N6CCC[C@@H]6C(=O)N(C)CC(=O)N(C)[C@@H](C(C)C)C(=O)O[C@@H]5C)c(N)c(=O)c(C)c-4oc3c(C)c2o1`, the Ratio in [7] turned out to be 11.2.
